Variants at the floor of the assay were thinned out.

B1: tRNA (parent)
chain: GUUCCGUUGGCGUAAUGGUAACGCGUCUCCCUCCUAAGGAGAAGACUGCGGGUUCGAGUCCCGUACGGAACG

The variants in this data set derive from B1. Put plainly: yeast fitness relative to wild type (ratio to wild type); higher = fitter; tRNA-Arg(CCU), competitive growth, 37 C, YPD. The gist of the method:
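Variants of the tRNA-Arg(CCU) gene, chemically synthesised with a 3% per-site mutation rate at 69 sites, were placed at the native genomic locus in Saccharomyces cerevisiae. The pooled strains were competed in YPD at 37°C for 24 hours in six parallel replicates. Gene amplicons from the start population and from each end population were read by 100-nucleotide paired-end sequencing. Darwinian fitness relative to wild type came from changes in genotype frequencies; genotypes needed ≥ 100 starting reads, and estimates < 0.5 were set to 0.5.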
A15U U19C C31A G41C: the yeast fitness was 0.596.
To A15U C31G C33U A37C A65U G67A belongs no more than 0.5.
On to A15U U19C G23C C27G A45C G63C, for which the yeast fitness is no more than 0.5.
To A15U G18A U35C G58A belongs no more than 0.5; to A15U U26A A57C, no more than 0.5; to A15U U19C C31U A40C A57U, no more than 0.5.
For A15U C34A A40U G52A G68A the value was no more than 0.5; for A15U C31G C33G A42U, no more than 0.5; for A15U C31G U53A C55U G68U, no more than 0.5.
In the case of A15U C31U C46G G63A A65G A70U, the yeast fitness is no more than 0.5.
To A15U G18C C55U A69C belongs no more than 0.5.
With A15U G23C C29U G50A, the yeast fitness turned out to be 0.616.
Take A15U C30A C31U A45C C55G: the yeast fitness was no more than 0.5.
To A15U G23C C33A G67C belongs no more than 0.5; to A15U U19A, 0.767; to A15U C55U, 0.672.
For A15U C55A the value was 0.503; for A15U C55G, 0.604.
As for A15U G23C C34G C55G, the yeast fitness was no more than 0.5.
As for A15U G38A A40C, the yeast fitness was no more than 0.5.
Turning to A15U G25A C46U G56A, the yeast fitness came out at 1.04.
In the case of A15U U26A C60U G67A, the yeast fitness was no more than 0.5.
For A15U C60G A65U the value was no more than 0.5.
For A15U G50C C60U the value was no more than 0.5; for A15U C27U G48C A69G A70U, no more than 0.5; for A15U G17A, 0.707.
For A15U C49G the value was 0.671; for A15U C29U C66A, 0.57.
A15U C30U A57G: the yeast fitness is no more than 0.5.
To A15U U19C C31U A40C belongs no more than 0.5; to A15U C31G, 0.676.
With A15U C31A, the yeast fitness was 0.588.
A15U C31U: the yeast fitness was determined as 0.707.
To A15U G38C G51C A70C belongs no more than 0.5; to A15U G44C G68C, no more than 0.5.
For A15U U16C G38C G39A A43C C60G A65C the value was no more than 0.5.
Consider A15U U16C G18C C29A A43G A45G C62G, for which the yeast fitness was no more than 0.5.
To A15U C29G C34U C66U belongs no more than 0.5; to A15U C46A U53A A69G, no more than 0.5.
To A15U C31G C34U A40C belongs 0.531.
To A15U C33G G50A belongs 0.625; to A15U C46U U54C, 0.684; to A15U G48C G67C, no more than 0.5.
With A15U C27A G56C G63A, the yeast fitness was no more than 0.5.
For A15U C34A G39C A40C G56C C61G C62G G68C the value was 0.533; for A15U C46G A70U, 0.56.
As to A15U C34G C55U A69C, the yeast fitness is no more than 0.5.
For A15U G23U C24G the value was no more than 0.5; for A15U C30G G38A U54C, 0.553; for A15U G58C, 0.916.
For A15U G58A, the yeast fitness was found to be 1.
For the variant A15U U16C U35A G44A, the yeast fitness was no more than 0.5.
To A15U C29G C31G C60U belongs 0.675; to A15U C27U, 0.699; to A15U C62G, 0.646.
For the variant A15U G23C C33A G63C G68U, the yeast fitness is no more than 0.5.
As to A15U C29A C34G, the yeast fitness is no more than 0.5.
For A15U U16C A65G, the yeast fitness was no more than 0.5.
For A15U G38A the value was 0.635; for A15U G23C A45U G52A, no more than 0.5.
As to A15U G67A A69U, the yeast fitness stood at 0.558.
To A15U C30U G52A A65U belongs no more than 0.5; to A15U C34U G41C A69G, no more than 0.5.
On to A15U C31A C62U, for which the yeast fitness stood at 0.573.
To A15U C33G C34G A45U G51A belongs no more than 0.5; to A15U U19A A20G A40U A43U C60G C62U A69G, no more than 0.5.
Consider A15U G17C A45U C49G, for which the yeast fitness is no more than 0.5.
To A15U G23C U28G U32C A36U G38A C55A belongs 0.689.
With A15U C46A, the yeast fitness was 0.719.
To A15U C46G belongs 0.825; to A15U C46U, 0.978.
Regarding A15U G58A C66G, the yeast fitness was 0.943.
Consider A15U G25A A36U, for which the yeast fitness was 0.586.
To A15U U16G C55A A57C U59C belongs no more than 0.5.
For the variant A15U C33U G56A, the yeast fitness is no more than 0.5.
To A15U U19A A36U U54A belongs no more than 0.5; to A15U C27A U35C U54C U64C, no more than 0.5; to A15U C27A C62A A69U, no more than 0.5.
For A15U G23C A45U C62A the value was no more than 0.5; for A15U C27G U59C, no more than 0.5; for A15U C34G A37G A40C, 0.59.
For the variant A15U G25A G68A, the yeast fitness was found to be 0.698.
On to A15U C31A U54C, for which the yeast fitness is no more than 0.5.
To A15U C27U C49U belongs 0.655.

For the origin of these results see the RNAGym collection of RNA variant scans (doi:10.1126/science.aae0568).
